# Measured values from article PMC4358770 (Journal of medicinal chemistry, 2010).
# How the values were obtained:
# NTPDase2 = target: T1, NTPDase2 (Homo sapiens, UniProt Q9Y5L3); assay: NTPDase2 hydrolysis assay; assay type: in vitro ADME; conditions: 100 μM ATP (100% reference)
# T1 sequence (Q9Y5L3 1-495): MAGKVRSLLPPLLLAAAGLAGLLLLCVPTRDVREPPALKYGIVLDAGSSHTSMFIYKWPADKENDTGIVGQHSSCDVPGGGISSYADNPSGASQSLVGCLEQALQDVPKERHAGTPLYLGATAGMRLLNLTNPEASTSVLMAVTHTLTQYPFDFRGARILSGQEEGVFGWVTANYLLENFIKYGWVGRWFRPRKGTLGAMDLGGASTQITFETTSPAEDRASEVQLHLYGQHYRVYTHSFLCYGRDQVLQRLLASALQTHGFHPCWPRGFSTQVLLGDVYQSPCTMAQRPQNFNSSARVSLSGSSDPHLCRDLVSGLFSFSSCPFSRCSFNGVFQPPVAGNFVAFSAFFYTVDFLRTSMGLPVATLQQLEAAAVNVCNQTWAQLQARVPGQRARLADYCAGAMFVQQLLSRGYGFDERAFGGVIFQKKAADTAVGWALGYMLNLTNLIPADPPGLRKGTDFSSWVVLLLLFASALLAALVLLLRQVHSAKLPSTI
# In short: (§1)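 Enzymes were transiently expressed in COS-7 cells. Crude protein extracts were made by sonication, 300g clearing at 4 °C and storage at −80 °C, with protein measured by Bradford. Extract was preincubated 3 min at 37 °C in Tris-Ringer buffer, pH 7.4. […] Activity of untransfected-cell extract was subtracted.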
# NTPDase3 = target: T2, NTPDase3 (Homo sapiens, UniProt O75355); assay: NTPDase3 hydrolysis assay; assay type: in vitro ADME; conditions: 100 μM ATP (100% reference)
# T2 sequence (O75355 1-529): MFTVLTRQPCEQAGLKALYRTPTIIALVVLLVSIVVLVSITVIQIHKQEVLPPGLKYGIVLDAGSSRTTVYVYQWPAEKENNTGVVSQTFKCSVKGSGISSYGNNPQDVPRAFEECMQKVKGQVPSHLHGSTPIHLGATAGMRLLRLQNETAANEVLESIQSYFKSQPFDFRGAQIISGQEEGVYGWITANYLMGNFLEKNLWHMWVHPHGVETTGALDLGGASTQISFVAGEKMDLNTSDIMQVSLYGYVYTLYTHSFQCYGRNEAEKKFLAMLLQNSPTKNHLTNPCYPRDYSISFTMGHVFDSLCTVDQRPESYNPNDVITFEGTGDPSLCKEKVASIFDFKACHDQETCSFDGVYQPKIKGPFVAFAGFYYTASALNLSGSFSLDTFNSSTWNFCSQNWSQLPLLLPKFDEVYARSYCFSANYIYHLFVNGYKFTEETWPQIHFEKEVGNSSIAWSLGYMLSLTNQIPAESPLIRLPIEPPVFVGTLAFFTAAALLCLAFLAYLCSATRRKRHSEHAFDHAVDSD
# In short: as §1
smiles,measurement,setting,value
Nc1ncnc2c1ncn2[C@@H]1O[C@H](COP(=O)(O)OP(=O)(O)OP(=O)(O)O)[C@@H](O)[C@H]1O [ATP],hydrolysis rate by NTPDase2,NTPDase2,1006 ± 60 nmol Pi·min^−1·mg protein^−1
same,hydrolysis rate by NTPDase3,NTPDase3,533 ± 42 nmol Pi·min^−1·mg protein^−1
